{"source": "ChEMBL document CHEMBL3856258", "about": "“Phosphonate-based irreversible inhibitors of human γ-glutamyl transpeptidase (GGT). GGsTop is a non-toxic and highly selective inhibitor with critical electrostatic interaction with an active-site residue Lys562 for enhanced inhibitory activity” (Bioorg Med Chem, 2016)", "key": {"Salmonella typhimurium [1]": {"test_system": "Salmonella typhimurium", "assay": "Genotoxicity in Salmonella typhimurium TA98 assessed as number of revertant colonies per plate at 556 ug/plate after 20 mins in presence of S9 fraction by Ames test (reference value: 26)", "assay_type": "toxicity, organism-based", "settings": "salmonella enterica subsp. enterica serovar typhimurium"}, "[2]": {"assay": "Cytotoxicity against CHL cells assessed as growth rate at 3300 ug/ml preincubated for 6 hrs followed by 18 hrs incubation in fresh medium in presence of S9 fraction by MTT assay relative to control", "assay_type": "toxicity, cell-based, Cricetulus griseus", "settings": "chinese hamster, read-out: Activity"}, "Escherichia coli [3]": {"test_system": "Escherichia coli", "assay": "Genotoxicity in Escherichia coli WP2uvrA assessed as number of revertant colonies per plate at 20.6 ug/plate after 20 mins in absence of S9 fraction by Ames test (reference value: 24)", "assay_type": "toxicity", "settings": "s9, 20 min"}, "Salmonella typhimurium [4]": {"test_system": "Salmonella typhimurium", "assay": "Genotoxicity in Salmonella typhimurium TA100 assessed as number of revertant colonies per plate at 1667 ug/plate after 20 mins in absence of S9 fraction by Ames test (reference value: 123)", "assay_type": "toxicity, organism-based", "settings": "salmonella enterica subsp. enterica serovar typhimurium"}, "[5]": {"assay": "Cytotoxicity against CHL cells assessed as number of cells with numerical aberrations at 825 ug/ml after 24 hrs by Giemsa staining-based microscopic analysis relative to control", "assay_type": "toxicity, cell-based, Cricetulus griseus", "settings": "chinese hamster"}, "Escherichia coli [6]": {"test_system": "Escherichia coli", "assay": "Genotoxicity in Escherichia coli WP2uvrA assessed as number of revertant colonies per plate at 185 ug/plate after 20 mins in presence of S9 fraction by Ames test (reference value: 26)", "assay_type": "toxicity", "settings": "s9, 20 min"}, "Salmonella typhimurium [7]": {"test_system": "Salmonella typhimurium", "assay": "Genotoxicity in Salmonella typhimurium TA1535 assessed as number of revertant colonies per plate at 20.6 ug/plate after 20 mins in presence of S9 fraction by Ames test (reference value: 13)", "assay_type": "toxicity, organism-based", "settings": "salmonella enterica subsp. enterica serovar typhimurium"}, "[8]": {"assay": "Cytotoxicity against CHL cells assessed as growth rate at 528 ug/ml preincubated for 6 hrs followed by 18 hrs incubation in fresh medium in presence of S9 fraction by MTT assay relative to control", "assay_type": "toxicity, cell-based, Cricetulus griseus", "settings": "chinese hamster, read-out: Activity"}, "Salmonella typhimurium [9]": {"test_system": "Salmonella typhimurium", "assay": "Genotoxicity in Salmonella typhimurium TA100 assessed as number of revertant colonies per plate at 5000 ug/plate after 20 mins in absence of S9 fraction by Ames test (reference value: 123)", "assay_type": "toxicity, organism-based", "settings": "salmonella enterica subsp. enterica serovar typhimurium"}, "[10]": {"assay": "Cytotoxicity against CHL cells assessed as growth rate at 1320 ug/ml preincubated for 6 hrs followed by 18 hrs incubation in fresh medium in absence of S9 fraction by MTT assay relative to control", "assay_type": "toxicity, cell-based, Cricetulus griseus", "settings": "chinese hamster, read-out: Activity"}, "Salmonella typhimurium [11]": {"test_system": "Salmonella typhimurium", "assay": "Genotoxicity in Salmonella typhimurium TA100 assessed as number of revertant colonies per plate at 185 ug/plate after 20 mins in absence of S9 fraction by Ames test (reference value: 123)", "assay_type": "toxicity, organism-based", "settings": "salmonella enterica subsp. enterica serovar typhimurium"}, "[12]": {"assay": "Cytotoxicity against CHL cells assessed as growth rate at 33.8 ug/ml preincubated for 6 hrs followed by 18 hrs incubation in fresh medium in presence of S9 fraction by MTT assay relative to control", "assay_type": "toxicity, cell-based, Cricetulus griseus", "settings": "chinese hamster, read-out: Activity"}, "Salmonella typhimurium [13]": {"test_system": "Salmonella typhimurium", "assay": "Genotoxicity in Salmonella typhimurium TA1535 assessed as number of revertant colonies per plate at 61.7 ug/plate after 20 mins in absence of S9 fraction by Ames test (reference value: 15)", "assay_type": "toxicity, organism-based", "settings": "salmonella enterica subsp. enterica serovar typhimurium"}, "Salmonella typhimurium [14]": {"test_system": "Salmonella typhimurium", "assay": "Genotoxicity in Salmonella typhimurium TA100 assessed as number of revertant colonies per plate at 1667 ug/plate after 20 mins in presence of S9 fraction by Ames test (reference value: 142)", "assay_type": "toxicity, organism-based", "settings": "salmonella enterica subsp. enterica serovar typhimurium"}, "[15]": {"assay": "Cytotoxicity against CHL cells assessed as number of cells with numerical aberrations at 1650 ug/ml preincubated for 6 hrs followed by 18 hrs incubation in fresh medium in absence of S9 fraction by Giemsa-staining-based microscopic analysis relative to control", "assay_type": "toxicity, cell-based, Cricetulus griseus", "settings": "chinese hamster"}, "Escherichia coli [16]": {"test_system": "Escherichia coli", "assay": "Genotoxicity in Escherichia coli WP2uvrA assessed as number of revertant colonies per plate at 556 ug/plate after 20 mins in presence of S9 fraction by Ames test (reference value: 26)", "assay_type": "toxicity", "settings": "s9, 20 min"}, "Escherichia coli [17]": {"test_system": "Escherichia coli", "assay": "Genotoxicity in Escherichia coli WP2uvrA assessed as number of revertant colonies per plate at 1667 ug/plate after 20 mins in presence of S9 fraction by Ames test (reference value: 26)", "assay_type": "toxicity", "settings": "s9, 20 min"}, "Salmonella typhimurium [18]": {"test_system": "Salmonella typhimurium", "assay": "Genotoxicity in Salmonella typhimurium TA1537 assessed as number of revertant colonies per plate at 20.6 ug/plate after 20 mins in absence of S9 fraction by Ames test (reference value: 9)", "assay_type": "toxicity, organism-based", "settings": "salmonella enterica subsp. enterica serovar typhimurium"}, "[19]": {"assay": "Cytotoxicity against CHL cells assessed as growth rate at 84.5 ug/ml preincubated for 6 hrs followed by 18 hrs incubation in fresh medium in absence of S9 fraction by MTT assay relative to control", "assay_type": "toxicity, cell-based, Cricetulus griseus", "settings": "chinese hamster, read-out: Activity"}, "Salmonella typhimurium [20]": {"test_system": "Salmonella typhimurium", "assay": "Genotoxicity in Salmonella typhimurium TA98 assessed as number of revertant colonies per plate at 5000 ug/plate after 20 mins in presence of S9 fraction by Ames test (reference value: 26)", "assay_type": "toxicity, organism-based", "settings": "salmonella enterica subsp. enterica serovar typhimurium"}, "[21]": {"assay": "Cytotoxicity against CHL cells assessed as growth rate at 528 ug/ml after 24 hrs in absence of S9 fraction by MTT assay relative to control", "assay_type": "toxicity, cell-based, Cricetulus griseus", "settings": "chinese hamster, read-out: Activity"}, "[22]": {"assay": "Cytotoxicity against CHL cells assessed as growth rate at 84.5 ug/ml after 24 hrs in absence of S9 fraction by MTT assay relative to control", "assay_type": "toxicity, cell-based, Cricetulus griseus", "settings": "chinese hamster, read-out: Activity"}, "Salmonella typhimurium [23]": {"test_system": "Salmonella typhimurium", "assay": "Genotoxicity in Salmonella typhimurium TA98 assessed as number of revertant colonies per plate at 20.6 ug/plate after 20 mins in absence of S9 fraction by Ames test (reference value: 21)", "assay_type": "toxicity, organism-based", "settings": "salmonella enterica subsp. enterica serovar typhimurium"}, "Salmonella typhimurium [24]": {"test_system": "Salmonella typhimurium", "assay": "Genotoxicity in Salmonella typhimurium TA98 assessed as number of revertant colonies per plate at […] ug/plate after 20 mins in presence of S9 fraction by Ames test (reference value: 26)", "assay_type": "toxicity, organism-based", "settings": "salmonella enterica subsp. enterica serovar typhimurium"}, "[25]": {"assay": "Cytotoxicity against CHL cells assessed as number of cells with numerical aberrations at 1650 ug/ml preincubated for 6 hrs followed by 18 hrs incubation in fresh medium in presence of S9 fraction by Giemsa staining-based microscopic analysis relative to control", "assay_type": "toxicity, cell-based, Cricetulus griseus", "settings": "chinese hamster"}, "[26]": {"test_system": "Glutathione hydrolase 1 proenzyme (Homo sapiens), P19440 [K562S]", "sequence (P19440 whole entry K562S, the tested form may be a part)": "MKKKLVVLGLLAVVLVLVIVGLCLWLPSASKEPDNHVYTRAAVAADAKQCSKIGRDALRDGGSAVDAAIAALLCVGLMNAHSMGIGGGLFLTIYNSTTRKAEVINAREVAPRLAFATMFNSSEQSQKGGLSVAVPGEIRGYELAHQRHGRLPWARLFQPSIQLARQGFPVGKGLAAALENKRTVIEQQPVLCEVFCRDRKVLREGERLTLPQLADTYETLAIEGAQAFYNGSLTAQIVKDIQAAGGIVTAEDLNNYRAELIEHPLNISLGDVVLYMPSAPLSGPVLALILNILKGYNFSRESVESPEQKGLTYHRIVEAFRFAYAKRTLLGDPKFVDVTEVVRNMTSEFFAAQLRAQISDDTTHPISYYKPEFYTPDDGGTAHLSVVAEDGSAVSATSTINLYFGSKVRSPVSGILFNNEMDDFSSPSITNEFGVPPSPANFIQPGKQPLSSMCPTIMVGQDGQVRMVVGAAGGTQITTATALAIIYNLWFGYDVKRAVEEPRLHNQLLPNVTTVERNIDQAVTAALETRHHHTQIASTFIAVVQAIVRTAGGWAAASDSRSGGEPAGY", "assay": "Inhibition of human GGT K562S mutant expressed in baculovirus infected High Five cells assessed as residual activity up to 1 mM using gamma-Glu-PNA as substrate after 5 mins by spectrophotometric method relative to control", "settings": "BTI-TN-5B1-4", "procedure,_shortened": "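Soluble N-terminal-truncated (Δ1–27) GGT was secreted by baculovirus-infected High Five cells (4 d, 27 °C) and purified from the medium on Con A and Q Sepharose. Activity was measured in 100 mM Tris-HCl pH 8.0 with 1 mM γ-Glu-PNA and 20 mM Gly-Gly at 37 °C, reading p-nitroaniline release continuously at 410 nm.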"}, "[27]": {"assay": "Cytotoxicity against CHL cells assessed as chromatid gap at 1650 ug/ml preincubated for 6 hrs followed by 18 hrs incubation in fresh medium in absence of S9 fraction by Giemsa-staining-based microscopic analysis", "assay_type": "toxicity, cell-based, Cricetulus griseus", "settings": "chinese hamster"}, "[28]": {"assay": "Cytotoxicity against CHL cells assessed as growth rate at 13.5 ug/ml preincubated for 6 hrs followed by 18 hrs incubation in fresh medium in presence of S9 fraction by MTT assay relative to control", "assay_type": "toxicity, cell-based, Cricetulus griseus", "settings": "chinese hamster, read-out: Activity"}, "[29]": {"assay": "Cytotoxicity against CHL cells assessed as chromatid gap at 825 ug/ml preincubated for 6 hrs followed by 18 hrs incubation in fresh medium in absence of S9 fraction by Giemsa-staining-based microscopic analysis", "assay_type": "toxicity, cell-based, Cricetulus griseus", "settings": "chinese hamster"}, "[30]": {"assay": "Hydrolytic stability of the compound in D2O assessed as formation of monomethyl phosphonate and phenol at 23 degC up to 28 days by 31P NMR spectroscopy", "assay_type": "physicochemical", "settings": "672 h"}}, "data": [{"smiles": "COP(=O)(CCC(N)C(=O)O)Oc1cccc(CC(=O)O)c1", "note": "(stereo not given)", "values": [{"measurement": "Activity", "setting": "Salmonella typhimurium [1]", "result": 28}, {"measurement": "viability at 18 h, 3300 ug/ml", "setting": "[2]", "result": 96.8, "unit": "%"}, {"measurement": "Activity", "setting": "Escherichia coli [3]", "result": 26}, {"measurement": "Activity", "setting": "Salmonella typhimurium [4]", "result": 131}, {"measurement": "Activity", "setting": "[5]", "result": 0, "unit": "%"}, {"measurement": "Activity", "setting": "Escherichia coli [6]", "result": 28}, {"measurement": "Activity", "setting": "Salmonella typhimurium [7]", "result": 11}, {"measurement": "viability at 18 h, 528 ug/ml", "setting": "[8]", "result": 95.2, "unit": "%"}, {"measurement": "Activity", "setting": "Salmonella typhimurium [9]", "result": 123}, {"measurement": "viability at 18 h, 1320 ug/ml", "setting": "[10]", "result": 95.7, "unit": "%"}, {"measurement": "Activity", "setting": "Salmonella typhimurium [11]", "result": 128}, {"measurement": "viability at 18 h, 33.8 ug/ml", "setting": "[12]", "result": 101, "unit": "%"}, {"measurement": "Activity", "setting": "Salmonella typhimurium [13]", "result": 8}, {"measurement": "Activity", "setting": "Salmonella typhimurium [14]", "result": 131}, {"measurement": "Activity", "setting": "[15]", "result": 0, "unit": "%"}, {"measurement": "Activity", "setting": "Escherichia coli [16]", "result": 27}, {"measurement": "Activity", "setting": "Escherichia coli [17]", "result": 23}, {"measurement": "Activity", "setting": "Salmonella typhimurium [18]", "result": 9}, {"measurement": "viability at 18 h, 84.5 ug/ml", "setting": "[19]", "result": 102, "unit": "%"}, {"measurement": "Activity", "setting": "Salmonella typhimurium [20]", "result": 27}, {"measurement": "viability at 24 h, 528 ug/ml", "setting": "[21]", "result": 96, "unit": "%"}, {"measurement": "viability at 24 h, 84.5 ug/ml", "setting": "[22]", "result": 101, "unit": "%"}, {"measurement": "Activity", "setting": "Salmonella typhimurium [23]", "result": 21}, {"measurement": "Activity", "setting": "Salmonella typhimurium [24]", "result": 25}, {"measurement": "Activity", "setting": "[25]", "result": 0, "unit": "%"}, {"measurement": "Activity", "setting": "[26]", "result": "> 80", "unit": "%"}, {"measurement": "Activity", "setting": "[27]", "result": 0, "unit": "%"}, {"measurement": "viability at 18 h, 13.5 ug/ml", "setting": "[28]", "result": 103, "unit": "%"}, {"measurement": "Activity", "setting": "[29]", "result": 1, "unit": "%"}, {"measurement": "Stability", "setting": "[30]", "result": "Stable"}]}]}
